Measurements reported in ChEMBL document CHEMBL1128731, “Furanfurin and thiophenfurin: two novel tiazofurin analogues. Synthesis, structure, antitumor activity, and interactions with inosine monophosphate dehydrogenase” (J Med Chem, 1995).
pIC50: −log10 of the molar value.

How the values were obtained:
B16 = test: Inhibitory concentration against B16 melanoma cell lines; assay type: functional, cell-based; details: Mus musculus
How it was run: (§1)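 Cells in log phase plated with a range of drug concentrations (B16 5×10^3 cells/well; P388, L1210, LLC 10^4 cells/well; HL-60, K562, LoVo 2.5×10^5 cells/well). Growth read by modified MTT after 72 h drug contact at 37 °C. IC50 taken as the concentration reducing optical absorption by 50%, from Chou regression analysis. Maximum concentration tested 200 μM.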

HL-60 [1] = test: (§2) Inhibitory concentration against human HL-60 cell line(activity expressed as range); assay type: functional, cell-based
How it was run: (§3)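 Antiproliferative assay scoring [125I]-5-iodo-2'-deoxyuridine incorporation into DNA after 72 h drug–cell contact. Run on normal human bone marrow from five donors and in three assays on HL-60. Ratio is antilog(mean log IC50 or IC90) on bone marrow over the same on HL-60. Range limits are antilog(mean log IC50 ± 2SD).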

Homo sapiens = species on record: Homo sapiens; test: Inhibitory concentration range against human bone marrow; assay type: functional, organism-based; how it was run: as §3
K562 [2] = test: Compound was tested for its effect on UDP ribonucleotide levels of K562 cell at 50 uM concentration; assay type: functional, Homo sapiens
How it was run: (§4)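 K562 cells (1×10^7) were treated with saline or agent for 2 h at 37 °C, harvested by centrifugation and washed with cold saline. They were extracted with cold 10% trichloroacetic acid, neutralized with 0.5 M tri-n-octylamine in freon, and analyzed by HPLC. Levels are in nmol/g and expressed as % of saline control. Significance was set at p < 0.05.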

K562 [3] = test: Compound was tested for its effect on UMP ribonucleotide levels of K562 cell at 100 uM concentration; assay type: functional, Homo sapiens; how it was run: as §4
K562 [4] = test: Compound was tested for its effect on UTP ribonucleotide levels of K562 cell at 10 uM concentration; assay type: functional, Homo sapiens; how it was run: as §4
K562 [5] = test: Compound was tested for its effect on UTP ribonucleotide levels of K562 cell at 50 uM concentration; assay type: functional, Homo sapiens; how it was run: as §4
K562 [6] = test: compound was tested for its effect on IMPDH activity against K562 cells at 100 uM concentration; assay type: functional, Homo sapiens
How it was run: (§5)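 K562 cells (1×10^6/mL, log phase) exposed 2 h at 37 °C to 10, 50 or 100 μM drug, or to saline. Cells washed and lysed in Tris-HCl pH 7.4/NaCl/MgCl2/NP-40/aprotinin, and the 13000g supernatant used as enzyme. Enzyme incubated 30 min at 37 °C with 286 μM [2,8-3H]IMP and 1 mM NAD. Tritium release counted; activity in nmol XMP/h/mg protein, as % of saline control.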

K562 [7] = test: compound was tested for its effect on IMPDH activity against K562 cells at 10 uM concentration; assay type: functional, Homo sapiens; how it was run: as §5
K562 [8] = test: Compound was tested for its effect on GMP ribonucleotide levels of K562 cell at 50 uM concentration; assay type: functional, Homo sapiens; how it was run: as §4
K562 [9] = test: Compound was tested for its effect on GTP ribonucleotide levels of K562 cell at 50 uM concentration; assay type: functional, Homo sapiens; how it was run: as §4
K562 [10] = test: Compound was tested for its effect on NAD ribonucleotide levels of K562 cell at 10 uM concentration; assay type: functional, Homo sapiens; how it was run: as §4
K562 [11] = test: Inhibitory concentration against K562 human myelogenous leukemia cell line; assay type: functional, cell-based; how it was run: as §1
K562 [12] = test: Compound was tested for its effect on IMPDH activity against K562 cells at 100 uM concentration; assay type: functional, Homo sapiens
How it was run: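 Log-phase K562 cells (1×10^6/mL) were exposed to saline or agent for 2 h at 37 °C, washed and lysed (Tris-HCl pH 7.4, NaCl, MgCl2, 0.5% NP-40, aprotinin). The cleared supernatant was incubated 30 min at 37 °C with 286 μM [2,8-3H]IMP and 1 mM NAD. Tritium release was counted by scintillation. Activity is nmol XMP/h/mg protein, also given as % of control.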

L1210 = test: Inhibitory concentration against L1210 murine lymphocytic leukemia; assay type: functional, cell-based; details: Mus musculus; how it was run: as §1
K562 [13] = test: Compound was tested for its effect on ADP ribonucleotide levels of K562 cell at 100 uM concentration; assay type: functional, Homo sapiens; how it was run: as §4
K562 [14] = test: Compound was tested for its effect on ADP ribonucleotide levels of K562 cell at 50 uM concentration; assay type: functional, Homo sapiens; how it was run: as §4
K562 [15] = test: Compound was tested for its effect on AMP ribonucleotide levels of K562 cell at 50 uM concentration; assay type: functional, Homo sapiens; how it was run: as §4
K562 [16] = test: Compound was tested for its effect on ATP ribonucleotide levels of K562 cell at 10 uM concentration; assay type: functional, Homo sapiens; how it was run: as §4
K562 [17] = test: Compound was tested for its effect on CDP ribonucleotide levels of K562 cell at 10 uM concentration; assay type: functional, Homo sapiens; how it was run: as §4
K562 [18] = test: Compound was tested for its effect on CDP ribonucleotide levels of K562 cell at 50 uM concentration; assay type: functional, Homo sapiens; how it was run: as §4
K562 [19] = test: Compound was tested for its effect on CTP ribonucleotide levels of K562 cell at 100 uM concentration; assay type: functional, Homo sapiens; how it was run: as §4
K562 [20] = test: Compound was tested for its effect on CTP ribonucleotide levels of K562 cell at 50 uM concentration; assay type: functional, Homo sapiens; how it was run: as §4
K562 [21] = test: Compound was tested for its effect on GDP ribonucleotide levels of K562 cell at 100 uM concentration; assay type: functional, Homo sapiens; how it was run: as §4
K562 [22] = test: Compound was tested for its effect on GDP ribonucleotide levels of K562 cell at 10 uM concentration; assay type: functional, Homo sapiens; how it was run: as §4
LoVo = test: Inhibitory concentration against LoVo human colon adenocarcinoma cell lines; assay type: functional, cell-based; how it was run: as §1
Mus musculus [23] = test: Average weight change of mice from onset to termination of drug treatment at 100 mg/kg dose; early death due to toxicity; assay type: functional, organism-based; parameters: dose 100 mg/kg
How it was run: (§6)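 Female BD2F1 mice (8 weeks, 20–22 g), eight per group, injected ip with 10^5 L1210 cells on day 0. From 24 h later, drug in 0.9% NaCl was given ip once daily for 9 days. Body weight change was averaged from onset to termination of treatment. Early deaths from toxicity were recorded.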

Mus musculus [24] = test: Compound was tested for ratio of survival time of treated to control mice x100 at 100 mg/kg dose; assay type: functional
How it was run: (§7)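 Female BD2F1 mice (8 weeks old, 20–22 g), eight per group, injected ip with 10^5 L1210 leukemia cells on day 0. Starting 24 h later, drug dissolved in 0.9% NaCl given ip once daily for 9 consecutive days. % T/C = survival time of treated/control mice × 100. Body weight change tracked from start to end of treatment.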

Mus musculus [25] = test: Compound was tested for ratio of survival time of treated to control mice x100 at 6.2 mg/kg dose; assay type: functional; how it was run: as §7
P388 = test: Inhibitory concentration against P388 murine lymphocytic leukemia cell lines; assay type: functional, cell-based; details: Mus musculus; how it was run: as §1
Mus musculus [26] = test: Average weight change of mice from onset to termination of drug treatment at 25 mg/kg dose; assay type: functional; how it was run: as §6
[27] = Ratio of IC50 against HL-60; assay type: functional; how it was run: as §3
[28] = IC50 ratio against bone marrow samples to HL-60; assay type: functional; how it was run: as §3
K562 [29] = test: Compound was tested for its effect on UMP ribonucleotide levels of K562 cell at 10 uM concentration; assay type: functional, Homo sapiens; how it was run: as §4
HL-60 [30] = test: as §2; assay type: functional; how it was run: as §3

Question: With `NC(=O)c1csc([C@@H]2O[C@H](CO)[C@@H](O)[C@H]2O)c1` as the compound, how does the pIC50 (B16) read?
Answer: 4.59

Question: What about the pIC50 (HL-60 [1]) of the same compound?
Answer: 5.62

Question: What about the pIC50 (Homo sapiens) of the same compound?
Answer: 4.67

Question: And the Control (K562 [2])?
Answer: 134%

Question: What about the Control (K562 [3]) of the same compound?
Answer: 107%

Question: What about the Control (K562 [4]) of the same compound?
Answer: 91%

Question: What about the Control (K562 [5]) of the same compound?
Answer: 99%

Question: And the Control (K562 [6])?
Answer: 22%

Question: What about the Control (K562 [7]) of the same compound?
Answer: 56%

Question: And the Control (K562 [8])?
Answer: 90%

Question: What about the Control (K562 [9]) of the same compound?
Answer: 58%

Question: What about the Control (K562 [10]) of the same compound?
Answer: 81%

Question: And the pIC50 (K562 [11])?
Answer: 5.06

Question: And the Activity (K562 [12])?
Answer: 1.07

Question: What about the pIC50 (L1210) of the same compound?
Answer: 5.12

Question: And the Control (K562 [13])?
Answer: 105%

Question: What about the Control (K562 [14]) of the same compound?
Answer: 114%

Question: And the Control (K562 [15])?
Answer: 140%

Question: What about the Control (K562 [16]) of the same compound?
Answer: 92%

Question: And the Control (K562 [17])?
Answer: 84%

Question: And the Control (K562 [18])?
Answer: 82%

Question: And the Control (K562 [19])?
Answer: 32%

Question: What about the Control (K562 [20]) of the same compound?
Answer: 32%

Question: What about the Control (K562 [21]) of the same compound?
Answer: 77%

Question: What about the Control (K562 [22]) of the same compound?
Answer: 97%

Question: What about the pIC50 (LoVo) of the same compound?
Answer: 3.99

Question: What about the Change (Mus musculus [23]) of the same compound?
Answer: Toxic

Question: And the T/C (Mus musculus [24])?
Answer: <100%

Question: And the T/C (Mus musculus [25])?
Answer: 155%

Question: What about the pIC50 (P388) of the same compound?
Answer: 5.49

Question: And the Change (Mus musculus [26])?
Answer: -9.8%

Question: And the Ratio [27]?
Answer: 5.9

Question: What about the Ratio [28] of the same compound?
Answer: 21.9

Question: What about the Control (K562 [29]) of the same compound?
Answer: 110%

Question: What about the IC90 (HL-60 [30]) of the same compound?
Answer: 8.3 µM
